M1 ag: human M1 muscarinic receptor agonists, primary screen, Fluo-8 calcium fluorescence, CHO-K1 cells, HTS | Muscarinic acetylcholine receptor M1 (Homo sapiens), P11229 | CHO-K1 hM1, agonist mode; 0% DMSO, 100% acetylcholine EC100 | activation, % at 3 µM | actives 0.33% (n = 360,000);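 active = activation above the run's mean compound activation plus 3 SD, cut at about 16% in these data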;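 also: peak over basal fluorescence ratio within a 140 s kinetic read after compound addition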
M1 antag: human M1 muscarinic receptor antagonists, primary screen, CHO-K1 cells, Fluo-8 calcium fluorescence, 1536-well; actives 1.3% (n = 360,000); CHO-K1 hM1, ACh EC80 antagonist; inhibition, % at 3 µM;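 active = percent inhibition above its own plate's cutoff, namely the mean of that plate's compound wells plus 3 SD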;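 also: peak over basal fluorescence ratio during 140 s after agonist addition; 0% = ACh EC80 plus DMSO and 100% = DMSO alone without agonist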
CHRM1 PAM: human M1 muscarinic receptor positive allosteric modulators, primary screen, CHO-K1 cells, Fluo-8 calcium fluorescence, 1536-well. activation, % at 3 µM. CHO-K1 hM1, ACh EC20; 0% = ACh EC20, 100% = maximal ACh. actives 0.088% (n = 360,000). AID 588819, 2011; in the data active = activation above about 19%, passing the limit was not always enough
M5 PAM: human M5 muscarinic receptor positive allosteric modulators, primary screen, CHO-K1 cells, Fluo-8 calcium fluorescence. CHO-K1 hM5, ACh EC20 PAM; 0% = ACh EC20, 100% = ACh EC100. activation, % at 3 µM. actives 0.3% (n = 360,000);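 active = activation above the run cutoff, the mean activation of all test compounds plus 3 SD, cut at about 18% in these data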
Target sequence (P08912 whole entry, looked up): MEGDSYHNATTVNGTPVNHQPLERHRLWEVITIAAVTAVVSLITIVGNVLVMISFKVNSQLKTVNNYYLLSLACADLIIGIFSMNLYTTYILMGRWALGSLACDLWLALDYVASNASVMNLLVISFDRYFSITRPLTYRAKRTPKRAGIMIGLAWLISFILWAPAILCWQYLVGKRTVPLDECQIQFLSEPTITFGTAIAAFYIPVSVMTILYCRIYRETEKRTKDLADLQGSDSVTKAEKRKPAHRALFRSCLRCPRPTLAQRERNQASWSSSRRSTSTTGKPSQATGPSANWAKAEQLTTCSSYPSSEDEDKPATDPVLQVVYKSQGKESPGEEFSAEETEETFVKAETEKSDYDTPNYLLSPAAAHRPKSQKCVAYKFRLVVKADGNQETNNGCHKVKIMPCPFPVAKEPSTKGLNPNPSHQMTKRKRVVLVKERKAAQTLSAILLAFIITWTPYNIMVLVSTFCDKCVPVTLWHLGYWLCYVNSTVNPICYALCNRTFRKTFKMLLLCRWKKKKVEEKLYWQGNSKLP
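Measured by: Fluo-8 calcium fluorescence; material: human M5 receptor in CHO-K1 cells; schedule: Post-acetylcholine fluorescence recording 140 s; benchmarks: low control EC20 acetylcholine (0%), high control EC100 acetylcholine (100%); read-out: Max/basal fluorescence ratio as % of EC20–EC100 ACh window; compound: single dose, 3 µM nominal final test concentration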
CHRM5 agonist: human M5 muscarinic receptor agonists, primary screen, CHO-K1 cells, Fluo-8 calcium fluorescence | Muscarinic acetylcholine receptor M5 (Homo sapiens), P08912 | CHO-K1 hM5 cells; 0% DMSO wells, 100% maximal acetylcholine response | activation, % at 3 µM | actives 0.19% (n = 360,000) | AID 624037, 2012;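 active = activation above the run's mean over test compounds plus 3 SD, cut at about 23% in these data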;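 also: signal is peak over basal fluorescence ratio across the kinetic read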
M5 antag: human M5 muscarinic receptor antagonists, primary screen, CHO cells, Fluo-8 calcium fluorescence; CHO-hM5 cells, ACh EC80; AID 624040, 2012; inhibition, % at 3 µM; actives 0.59% (n = 360,000);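 active = inhibition above a per-plate cutoff, the mean of that plate's test compounds plus 3 SD, cut at about 27% in these data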;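 also: 0% = acetylcholine EC80 with DMSO and 100% = DMSO without agonist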
The depositor's hits bear a star; x = no result given. A selection: hits, their analogues and other compounds. The true share with any hit is near 2%.

SMILES | M1 ag | M1 antag | CHRM1 PAM | M5 PAM | CHRM5 agonist | M5 antag
CC(C)(C)OC(=O)NCc1ccc(CNC(=O)c2[nH]cnc2C(=O)NCC(=O)OCc2ccccc2)cc1 | 4 | 44* | -20 | -36 | 11 | 4
CSc1ccc(-c2cccc3nncn23)cc1 | -4 | -1 | 1 | -3 | 1 | 1
CCCCCC(=O)Nc1cccc(C2=NOC3(C2)C[C@H](C(N)=O)N(C(=O)c2ccccc2)C3)c1 (some centres undefined) | 3 | -9 | 16 | 19* | 3 | 3
Cn1c(=O)c2c(nc(NCc3ccco3)n2C)n(C)c1=O | -6 | -9 | 3 | -3 | -1 | 3
CC1(C(=O)Nc2ccc3c(c2)OCCO3)CN(S(C)(=O)=O)CC(=O)N1Cc1cccs1 (centres undefined) | x | x | x | -2 | 2 | -3
Cc1ccc(N2CCN(CCc3nc4cc(NC(=O)c5ccco5)ccc4n3C)CC2)cc1 | -6 | 25* | -22 | -3 | -7 | -1
O=C(COc1ccccc1)NC(=S)Nc1cccc2cc(O)ccc12 | 19* | -4 | 10 | -5 | 9 | 8
CC1=C(C(=O)N2CCOCC2)CC(CC(=O)NCc2ccco2)C(=O)N1Cc1ccc(C(C)(C)C)cc1 (centres undefined) | -6 | -6 | -1 | -3 | 0 | 9
COc1ccc([C@H]2N[C@]3(CCCN(Cc4ccc(C(F)(F)F)cc4)C3=O)[C@H]3C(=O)N(C)C(=O)[C@@H]23)cc1 | -3 | -10 | 7 | 2 | -1 | 7
Cc1coc2cc3oc(=O)c(CCC(=O)NC4CC4)c(C)c3cc12 | 2 | 31* | -21 | -17 | 10 | 17
CCOC(=O)C1(CCc2ccccc2)CCN(C2Cc3ccccc3C2)CC1 | -13 | 21 | -32 | -20 | -10 | 41*
CCOc1ccc(Cl)cc1-c1cc(C(=O)Nc2ccc(Br)cc2)[nH]n1 | -5 | -3 | -3 | -3 | 0 | 14
Cc1ccc(N2C(=O)N(CC(=O)Nc3ccccc3C)C(=O)C2C)cc1 (centres undefined) | 5 | -2 | 16 | 19* | 2 | -40
CSc1ccccc1OCc1cc(C(=O)N2CCSCC2)no1 | -3 | 2 | 6 | -1 | -2 | 2
C(C#CCCCCCCCCC[n+]1ccccc1)#CCCCCCCCCC[n+]1ccccc1 | -5 | 98* | -27 | -38 | -12 | 99*
CC(C)(C)c1ccc(C(=O)OCCN2CCCCC2)cc1 | -7 | 45* | -30 | -9 | -2 | 13
O=S(=O)(c1ccc(Cl)cc1)c1snnc1-c1ccccc1 | -6 | 37* | -22 | -22 | -8 | 10
CCN1C(Nc2ccccc2)=NC[C@@H]1Cc1ccccc1 | -10 | -2 | 2 | -1 | -9 | 2
O=S(=O)(c1ccc(F)cc1)c1snnc1-c1ccccc1 | -13 | -8 | -5 | -10 | -10 | 9
CCOC(=O)N1CCN(C(=O)C[C@@H]2C[C@@]3(C(=O)OCC)CCC=C3N(Cc3cccc4ccccc34)C2=O)CC1 | x | x | x | -10 | -1 | 11
CCCOc1ccc(C(=O)N2CCCC2C(=O)O)cc1 (centres undefined) | 3 | -24 | 28* | -2 | 2 | -3
CCN(CC)c1ccc(-c2nc3cnccc3n2C)cc1 | -6 | 39* | -20 | 6 | -13 | -9
O=C(Nc1ccc(-n2ccc(C(F)(F)F)n2)cc1)Nc1cccc(Cl)c1 | 4 | 45* | -19 | -30 | 7 | 38*
C[n+]1ccccc1/C=C/c1cc(Br)ccc1O | -11 | 10 | -7 | -16 | -2 | 34*
COc1ccc(O)c(/C=N/N2CCCCC2)c1 | 8 | -22 | 13 | -3 | 5 | 8
SMILES | M1 ag | M1 antag | CHRM1 PAM | M5 PAM | CHRM5 agonist | M5 antag
CC1(C)CC(=O)C2=C(C1)NC(=O)CC2c1ccc(F)cc1 (centres undefined) | -2 | 3 | -4 | -6 | -2 | 9
O=C(Nc1cc(S(=O)(=O)N2CCCCC2)ccc1Cl)c1ccccc1NS(=O)(=O)c1ccc(F)cc1 | 3 | 22 | -15 | -15 | 4 | 30*
Cc1cc(F)ccc1C(O)c1ncc(-c2ccccc2Cl)[nH]1 (centres undefined) | -3 | -9 | 8 | -2 | 1 | 5
Cc1ccccc1N(CC(=O)N1CCN(Cc2ccccc2)CC1)S(C)(=O)=O | -5 | -11 | 9 | 2 | 1 | 3
CCn1c2ccc(CC(=O)O)cc2c2cc(CC(=O)O)ccc21 | -4 | -8 | 4 | -7 | -1 | -7
O=C(CN1C(=O)NC2(CCCC2)C1=O)NNC(=O)c1ccc(Br)cc1 | 2 | -22 | 30* | 0 | 4 | 0
COc1ccc(CCNc2ncnc3sccc23)cc1OC | 0 | 40* | -14 | -30 | 6 | 48*
FC(F)Sc1ccc(NC(=S)N2CCN(c3ccccn3)CC2)cc1 | -5 | 22* | -18 | -11 | 9 | 2
O=C(NC1CCCCC1)N1CCN(c2ccc(Cl)cc2)CC1 | 1 | 5 | 0 | -5 | 5 | 16
OC(CSc1ccccc1)CN1CCN(c2ccc(Cl)cc2)CC1 (centres undefined) | 15 | -12 | 0 | 0 | -1 | 4
CN(C)C(=O)C[C@@H]1CC[C@@H](NC(=O)C2CCC2)[C@@H](CO)O1 | x | x | x | -5 | 1 | -3
CC(=O)c1c(C)[nH]c(C(=O)CN2C(=O)NC(C)(c3ccc(C)cc3)C2=O)c1C (centres undefined) | 27* | 9 | 4 | -8 | 46* | 19
CC1(C(=O)NCC2CC2)CCN1C(=O)C1(c2ccccc2)CC1 (centres undefined) | -4 | -14 | 7 | 4 | 0 | -5
COc1ccc(C(CNC(=O)Cc2ccccc2Cl)N2CCCCC2)cc1 (centres undefined) | -10 | 38* | -28 | -6 | -7 | 8
C(=C\c1ccccc1)/CN1CCN(C(c2ccnc3ccccc23)c2nnnn2-c2ccc3c(c2)OCCO3)CC1 (centres undefined) | -6 | -16 | -9 | -5 | -7 | 1
Cc1nc2cc(NC(=O)Nc3cccc4ccccc34)ccc2n1C | -7 | -5 | 6 | 5 | 0 | -3
Cc1ccc(OC(F)F)c(NC(=O)Nc2cccc(C(F)(F)F)c2)c1 | -5 | 28* | -22 | -20 | 1 | 18

Screening data from PubChem.
